Consider twelve compounds from ChEMBL document CHEMBL3792315, “Potent, Selective, and CNS-Penetrant Tetrasubstituted Cyclopropane Class IIa Histone Deacetylase (HDAC) Inhibitors” (ACS Med Chem Lett, 2016).

Data set [1] is described as follows: Oral bioavailability in C57Bl/6 mouse plasma at 10 mg/kg. The format is ADME, organism-based.
Data set [2] relates to Plasma. The data set is described as follows: Dose normalized AUC in C57Bl/6 mouse plasma at 10 mg/kg, po. In kind it is ADME, organism-based. The settings on record: in vivo. In outline: (§1)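 A single 10 mg/kg oral gavage dose was given to fed male C57Bl/6 mice. Concentrations were measured in plasma, brain and muscle to derive Cmax, Tmax and AUC, with Cmax and AUC normalised to dose.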

The subject of data set [3] is Brain. The data set can be described thus: Dose normalized AUC in C57Bl/6 mouse brain at 10 mg/kg, po. In kind it is ADME, organism-based. To be noted: in vivo. In outline: as §1
Data set [4] has as its system Muscle tissue. The data set can be described thus: Dose normalized AUC in C57Bl/6 mouse muscle at 10 mg/kg, po. In kind it is ADME, organism-based. The settings on record: in vivo. In outline: as §1
Data set [5] relates to Plasma. The data set is described as follows: Dose normalized Cmax in C57Bl/6 mouse plasma at 10 mg/kg, po. In kind it is ADME, organism-based. To be noted: in vivo. In outline: as §1
Data set [6] deals with Brain. The data set can be described thus: Dose normalized Cmax in C57Bl/6 mouse brain at 10 mg/kg, po. In kind it is ADME, organism-based. To be noted: in vivo. In outline:
as §1

In data set [7] the test system is Muscle tissue. The data set is described as follows: Dose normalized Cmax in C57Bl/6 mouse muscle at 10 mg/kg, po. The format is ADME, organism-based. To be noted: in vivo. In outline:
as §1

A short description of data set [8]: Tmax in C57Bl/6 mouse plasma at 10 mg/kg, po. In kind it is ADME, organism-based. In outline: as §1
Data set [9] is described as follows: Tmax in C57Bl/6 mouse brain at 10 mg/kg, po. In kind it is ADME, organism-based. In outline:
as §1

Data set [10] is described as follows: Tmax in C57Bl/6 mouse muscle at 10 mg/kg, po. In kind it is ADME, organism-based, Muscle tissue. In outline: as §1
Data set [11] in a line: Volume of distribution at steady state in C57Bl/6 mouse plasma at 5 mg/kg, iv. In kind it is ADME, organism-based. To be noted: read-out: Vdss. In outline:
(§2)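 Fed male C57Bl/6 mice were dosed intravenously, and plasma was sampled to derive half-life, plasma clearance and steady-state volume of distribution. The iv dose differed per compound (5, 1 or 2.5 mg/kg).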

The nature of data set [12]: Apparent permeability across apical to basolateral side in MDCK cells expressing MDR1. In kind it is ADME, cell-based, Canis lupus familiaris. The settings on record: dog.
A short description of data set [13]: Volume of distribution at steady state in C57Bl/6 mouse plasma at 1 mg/kg, iv. In kind it is ADME, organism-based. To be noted: read-out: Vdss. In outline: as §2
A short description of data set [14]: Volume of distribution at steady state in C57Bl/6 mouse plasma at 2.5 mg/kg, iv. In kind it is ADME, organism-based. To be noted: read-out: Vdss. In outline: as §2

In [1], `O=C(NO)[C@@H]1[C@H](c2ccccc2)[C@H]1c1ccc(-c2ncc(F)cn2)cc1` registered a bioavailability of 100%. For the same compound, the AUC/dose in the data set with Plasma [2] turned out to be 110 nM·kg·h/mg; in the data set on Brain [3], 830 nM·kg·h/mg; in the data set on Muscle tissue [4] it was 330 nM·kg·h/mg. Also, the results for the Cmax/dose with Plasma [5], in the data set on Brain [6] and in the data set with Muscle tissue [7] were 97 nM·kg/mg, 570 nM·kg/mg and 320 nM·kg/mg, respectively. Besides, the Tmax in data set [8], in data set [9] and in data set [10] was 30 min each time. In addition, the Vd in data set [11] amounted to 4.1 L/kg.

As for `Cc1cnc(-c2ccc([C@@H]3[C@@H](c4ccccc4)[C@@]3(F)C(=O)NO)cc2)nc1`, the Papp A→B in data set [12] was 36.9 ×10⁻⁶ cm/s.

Turning to `Cc1cnc(-c2ccc([C@H]3[C@H](C(=O)NO)[C@@H]3c3ccccc3)cc2)nc1`, the Papp A→B in data set [12] came to 37.5 ×10⁻⁶ cm/s.

`O=C(NO)[C@]1(F)[C@H](c2ccccc2)[C@H]1c1ccc(-c2ncc(F)cn2)cc1`: the Papp A→B in data set [12] worked out at 41.8 ×10⁻⁶ cm/s. For the same compound, the bioavailability in [1] worked out at 79%. Moreover, the AUC/dose in the data set with Plasma [2] was 480 nM·kg·h/mg; in the data set on Brain [3], 1900 nM·kg·h/mg; in the data set on Muscle tissue [4], 640 nM·kg·h/mg. The Cmax/dose in the data set on Plasma [5] is 180 nM·kg/mg; with Brain [6], 780 nM·kg/mg; in the data set with Muscle tissue [7] it was 290 nM·kg/mg. Besides, the Tmax worked out at 15 min in data set [8], 30 min in [9] and 30 min in data set [10]. The Vd in [13] was found to be 5.1 L/kg.

Consider `O=C(NO)[C@]1(F)[C@H](c2ccccc2)[C@H]1c1ccc(-c2cnco2)cc1`, for which the Papp A→B in [12] amounted to 48.7 ×10⁻⁶ cm/s.

As for `Cc1cnc(-c2ccc([C@@H]3[C@@H](c4ccccc4)[C@@]3(C)C(=O)NO)cc2)nc1`, the Papp A→B in data set [12] is 39.1 ×10⁻⁶ cm/s.

As for `O=C(NO)[C@@H]1[C@H](c2ccccc2)[C@H]1c1ccc(-c2ncc(OC(F)F)cn2)cc1`, the Papp A→B in data set [12] is 12.9 ×10⁻⁶ cm/s.

`O=C(NO)[C@]1(F)[C@H](c2ccccc2)[C@H]1c1ccc(-c2nccc(C(F)(F)F)n2)cc1`: the Papp A→B in data set [12] was 7 ×10⁻⁶ cm/s.

Regarding `O=C(NO)[C@]1(F)[C@H](c2ccccc2)[C@H]1c1ccc(-c2ncc(Cl)cn2)cc1`, the Papp A→B in data set [12] is below 1 ×10⁻⁶ cm/s.

`O=C(NO)[C@@H]1[C@H](c2ccccc2)[C@H]1c1ccc(-c2nccc(C(F)(F)F)n2)cc1`: the Papp A→B in [12] worked out at 11.4 ×10⁻⁶ cm/s.

Consider `O=C(NO)[C@]1(F)[C@H](c2ccccc2)[C@H]1c1ccc(-c2ncc(OC(F)F)cn2)cc1`, for which the Papp A→B in data set [12] stood at 19.2 ×10⁻⁶ cm/s. The compound also returned a bioavailability in [1] of 100%. Moreover, the AUC/dose in the data set on Plasma [2] was found to be 660 nM·kg·h/mg; in the data set with Brain [3] it was 580 nM·kg·h/mg; in the data set on Muscle tissue [4], 300 nM·kg·h/mg. In addition, the Cmax/dose was 150 nM·kg/mg in the data set on Plasma [5], 120 nM·kg/mg in the data set with Brain [6] and 56 nM·kg/mg in the data set with Muscle tissue [7]. Further, the Tmax turned out to be 15 min in [8], 60 min in data set [9] and 30 min in data set [10]. The Vd in [14] worked out at 10 L/kg.

For the compound `O=C(NO)[C@@H]1[C@H](c2ccccc2)[C@H]1c1ccc(-c2ncc(Cl)cn2)cc1`, the Papp A→B in [12] amounted to 38 ×10⁻⁶ cm/s.

The bioavailability is dose-corrected exposure relative to a reference, in per cent. Low readings indicate little systemic uptake, high ones much systemic uptake. As a reminder, the Tmax is the time from dosing to the highest level. For orientation: Papp A→B means how fast a substance crosses the layer from the apical side.
